ChEMBL document CHEMBL1136007, “Synthesis, antifungal activity, and molecular modeling studies of new inverted oxime ethers of oxiconazole” (2002)
Values after ≈ are worked out from the molar mass of the structure shown.

Legend:
[1] = test system: Candida parapsilosis; test: In vitro antifungal activity against Candida parapsilosis 2372E; type: functional; conditions: Lodderomyces parapsilosis
Summary of the method: (§1)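 Yeast broth microdilution per NCCLS M27-A, with 2-fold drug dilutions from 0.001 to 128 µg/mL. The inoculum was adjusted spectrophotometrically, giving a final ~10^4 cells/mL. Plates were incubated for 24 h at 35 °C, static and humid, then shaken and read visually and at 450 nm. MIC = lowest concentration preventing discernible growth (~90% reduction vs drug-free wells).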

[2] = test system: Trichophyton rubrum; test: (§2) In vitro antifungal activity against Trichophyton rubrum CM1447; type: functional
[3] = test system: Aspergillus fumigatus; test: microbe, parasite or virus in culture; type: functional
[4] = test system: Trichophyton benhamiae; test: (§3) In vitro antifungal activity against Trichophyton mentagrophytes CM84; type: functional, Arthroderma benhamiae
[5] = test system: Candida parapsilosis; test: microbe, parasite or virus in culture; type: functional; conditions: Lodderomyces parapsilosis
[6] = test system: Candida albicans; test: In vitro antifungal activity against Candida albicans 4711E; type: functional; summary of the method: as §1
[7] = test system: Nakaseomyces glabratus; test: In vitro antifungal activity against Candida glabrata 2375E; type: functional
[8] = test system: Aspergillus flavus; test: (§4) In vitro antifungal activity against Aspergillus flavus CM74; type: functional
Summary of the method: (§5)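 Broth microdilution in RPMI-2% glucose following NCCLS M38-P. Conidia came from Sabouraud dextrose agar slants grown at 27 °C. They were harvested in saline with 0.1% Tween 80, gauze-filtered, counted by hemocytometer and stored at -70 °C. The final inoculum was ~10^4 conidia/mL, with 2-fold drug dilutions from 0.25 to 128 µg/mL. Plates were incubated at 35 °C and read by mirror once control growth was visible. MIC = lowest concentration with no visible growth.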

[9] = test system: Candida albicans; test: microbe, parasite or virus in culture; type: functional
[10] = test system: Aspergillus fumigatus; test: In vitro antifungal activity against Aspergillus fumigatus 48238E; type: functional; summary of the method: as §5
[11] = test system: Aspergillus flavus; test: as §4; type: functional; remark: listed apart in the source
[12] = test system: Trichophyton benhamiae; test: as §3; type: functional, Arthroderma benhamiae; summary of the method: as §5; remark: listed apart in the source
[13] = test system: Nakaseomyces glabratus; test: microbe, parasite or virus in culture; type: functional
[14] = test system: Trichophyton rubrum; test: as §2; type: functional; summary of the method: as §5; remark: listed apart in the source

Structure (SMILES)	MFC [1] [µg/mL]	MIC [2] [µg/mL]	MIC [3] [µg/mL]	MIC [4] [µg/mL]	MIC [5] [µg/mL]	MFC [6] [µg/mL]	MFC [7] [µg/mL]	MFC [8] [µg/mL]	MIC [9] [µg/mL]	MFC [10] [µg/mL]	MIC [11] [µg/mL]	MFC [12] [µg/mL]	MIC [13] [µg/mL]	MFC [14] [µg/mL]
Fc1ccc(C(Cn2ccnc2)O/N=C/c2ccc(OCCN3CCOCC3)cc2)c(F)c1 (stereo not given)	4 (≈ 8.76 µM)	8 (≈ 17.5 µM)	64 (≈ 140 µM)	> 128	0.25 (≈ 0.548 µM)	64 (≈ 140 µM)	8 (≈ 17.5 µM)	64 (≈ 140 µM)	64 (≈ 140 µM)	64 (≈ 140 µM)	64 (≈ 140 µM)	> 128	2 (≈ 4.38 µM)	16 (≈ 35 µM)
Fc1ccc(/C(Cn2ccnc2)=N/OC(Cn2ccnc2)c2ccc(F)cc2F)c(F)c1 (stereo not given)	128 (≈ 289 µM)	64 (≈ 144 µM)	> 128	64 (≈ 144 µM)	8 (≈ 18 µM)	> 128	16 (≈ 36.1 µM)	> 128	2 (≈ 4.51 µM)	> 128	> 128	> 128	4 (≈ 9.02 µM)	64 (≈ 144 µM)
Clc1ccc(/C(Cn2ccnc2)=N/OC(Cn2ccnc2)c2ccc(Cl)cc2Cl)c(Cl)c1 (stereo not given)	–	–	128 (≈ 251 µM)	–	–	–	–	–	32 (≈ 62.8 µM)	–	–	–	–	–
CC/C(=N\OC(Cn1ccnc1)c1ccc(Cl)cc1Cl)c1ccc(Cl)cc1Cl (stereo not given)	–	–	> 128	–	–	–	–	–	16 (≈ 35 µM)	–	–	–	–	–
CCC/C(=N\OC(Cn1ccnc1)c1ccc(Cl)cc1Cl)c1ccc(Cl)cc1Cl (stereo not given)	–	–	> 128	–	–	–	–	–	> 128	–	–	–	–	–
C/C(=N\OC(Cn1ccnc1)c1ccc(F)cc1F)c1ccc(F)cc1 (stereo not given)	–	–	16 (≈ 44.5 µM)	–	–	–	–	–	64 (≈ 178 µM)	–	–	–	–	–
C/C(=N\OC(Cn1ccnc1)c1ccc(Cl)cc1Cl)c1ccc(OCCN2CCOCC2)cc1 (stereo not given)	8 (≈ 15.9 µM)	2 (≈ 3.97 µM)	32 (≈ 63.6 µM)	4 (≈ 7.95 µM)	0.004 (≈ 0.00795 µM)	8 (≈ 15.9 µM)	8 (≈ 15.9 µM)	32 (≈ 63.6 µM)	1 (≈ 1.99 µM)	32 (≈ 63.6 µM)	32 (≈ 63.6 µM)	8 (≈ 15.9 µM)	0.06 (≈ 0.119 µM)	16 (≈ 31.8 µM)
C/C(=N\OC(Cn1ccnc1)c1ccc(F)cc1F)c1ccccc1F.Cl (stereo not given)	–	–	16	–	–	–	–	–	32	–	–	–	–	–
Cl.Fc1ccc(C(Cn2ccnc2)O/N=C/c2c(F)cccc2F)c(F)c1 (stereo not given)	–	–	32	–	–	–	–	–	32	–	–	–	–	–
C/C(=N\OC(Cn1ccnc1)c1ccc(Cl)cc1Cl)c1ccc(Cl)cc1Cl (stereo not given)	16 (≈ 36.1 µM)	8 (≈ 18.1 µM)	8 (≈ 18.1 µM)	8 (≈ 18.1 µM)	1 (≈ 2.26 µM)	8 (≈ 18.1 µM)	2 (≈ 4.51 µM)	32 (≈ 72.2 µM)	4 (≈ 9.03 µM)	8 (≈ 18.1 µM)	32 (≈ 72.2 µM)	8 (≈ 18.1 µM)	0.5 (≈ 1.13 µM)	8 (≈ 18.1 µM)
C/C(=N\OC(Cn1ccnc1)c1ccc(F)cc1F)c1c(F)cccc1F (stereo not given)	16 (≈ 42.4 µM)	4 (≈ 10.6 µM)	16 (≈ 42.4 µM)	2 (≈ 5.3 µM)	0.25 (≈ 0.663 µM)	32 (≈ 84.8 µM)	1 (≈ 2.65 µM)	64 (≈ 170 µM)	32 (≈ 84.8 µM)	32 (≈ 84.8 µM)	32 (≈ 84.8 µM)	2 (≈ 5.3 µM)	0.03 (≈ 0.0795 µM)	8 (≈ 21.2 µM)
C/C(=N\OC(Cn1ccnc1)c1ccc(F)cc1F)c1ccc(F)cc1F (stereo not given)	32 (≈ 84.8 µM)	8 (≈ 21.2 µM)	8 (≈ 21.2 µM)	1 (≈ 2.65 µM)	2 (≈ 5.3 µM)	32 (≈ 84.8 µM)	2 (≈ 5.3 µM)	16 (≈ 42.4 µM)	32 (≈ 84.8 µM)	16 (≈ 42.4 µM)	16 (≈ 42.4 µM)	4 (≈ 10.6 µM)	0.03 (≈ 0.0795 µM)	16 (≈ 42.4 µM)
Cl.Clc1ccc(/C=N/OC(Cn2ccnc2)c2ccc(Cl)cc2Cl)c(Cl)c1 (stereo not given)	–	–	64	–	–	–	–	–	> 128	–	–	–	–	–
Clc1ccc(CO/N=C(\Cn2ccnc2)c2ccc(Cl)cc2Cl)c(Cl)c1 [OXICONAZOLE]	4 (≈ 9.32 µM)	2 (≈ 4.66 µM)	2 (≈ 4.66 µM)	2 (≈ 4.66 µM)	0.008 (≈ 0.0186 µM)	64 (≈ 149 µM)	0.25 (≈ 0.583 µM)	2 (≈ 4.66 µM)	0.03 (≈ 0.0699 µM)	2 (≈ 4.66 µM)	2 (≈ 4.66 µM)	4 (≈ 9.32 µM)	0.01 (≈ 0.0233 µM)	2 (≈ 4.66 µM)
Cl.Fc1ccc(/C=N/OC(Cn2ccnc2)c2ccc(F)cc2F)c(F)c1 (stereo not given)	–	–	16	–	–	–	–	–	16	–	–	–	–	–
C/C(=N\OC(Cn1ccnc1)c1ccc(F)cc1F)c1ccc(OCCN2CCOCC2)cc1 (stereo not given)	2 (≈ 4.25 µM)	4 (≈ 8.5 µM)	16 (≈ 34 µM)	2 (≈ 4.25 µM)	0.03 (≈ 0.0638 µM)	32 (≈ 68 µM)	4 (≈ 8.5 µM)	32 (≈ 68 µM)	8 (≈ 17 µM)	16 (≈ 34 µM)	16 (≈ 34 µM)	4 (≈ 8.5 µM)	0.25 (≈ 0.531 µM)	4 (≈ 8.5 µM)
Clc1ccc(C(Cn2ccnc2)O/N=C/c2ccc(OCCN3CCOCC3)cc2)c(Cl)c1 (stereo not given)	16 (≈ 32.7 µM)	2 (≈ 4.09 µM)	2 (≈ 4.09 µM)	4 (≈ 8.17 µM)	0.25 (≈ 0.511 µM)	8 (≈ 16.3 µM)	8 (≈ 16.3 µM)	8 (≈ 16.3 µM)	2 (≈ 4.09 µM)	2 (≈ 4.09 µM)	8 (≈ 16.3 µM)	8 (≈ 16.3 µM)	1 (≈ 2.04 µM)	16 (≈ 32.7 µM)
OC(Cn1cncn1)(Cn1cncn1)c1ccc(F)cc1F [FLUCONAZOLE]	> 128	0.5 (≈ 1.63 µM)	> 128	0.5 (≈ 1.63 µM)	0.5 (≈ 1.63 µM)	> 128	> 128	> 128	0.12 (≈ 0.392 µM)	> 128	> 128	> 128	2 (≈ 6.53 µM)	> 128
C/C(=N\OC(Cn1ccnc1)c1ccc(F)cc1F)c1cc(F)ccc1F (stereo not given)	64 (≈ 170 µM)	1 (≈ 2.65 µM)	4 (≈ 10.6 µM)	0.25 (≈ 0.663 µM)	2 (≈ 5.3 µM)	32 (≈ 84.8 µM)	1 (≈ 2.65 µM)	8 (≈ 21.2 µM)	8 (≈ 21.2 µM)	4 (≈ 10.6 µM)	8 (≈ 21.2 µM)	2 (≈ 5.3 µM)	0.03 (≈ 0.0795 µM)	16 (≈ 42.4 µM)
